For 13 compounds, IC50 and inhibition results are on record in ChEMBL document CHEMBL3585276, “Topoisomerase I and II inhibitory activity, cytotoxicity, and structure-activity relationship study of dihydroxylated 2,6-diphenyl-4-aryl pyridines” (Bioorg Med Chem, 2015).

Test [1] concerns HCT-15. The experiment in a line: Cytotoxicity against human HCT15 cells measured on day 4 by CCK8 assay. Type of test: functional, cell-based. To be noted: HCT-15, 96 h. In a few lines:
(§1)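 Cells seeded at […], grown overnight in medium with 10% FBS at 37 °C under 5% CO2. On day 2 they were serum-starved 4 h, then exposed to graded compound concentrations. On day 4 CCK-8 was added for a further 4 h and absorbance read at 450 nm. IC50 came from a four-parameter logistic fit, mean ± SD of three experiments in triplicate.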

In test [2] the test system is DU-145. Description: Cytotoxicity against human DU145 cells measured on day 4 by CCK8 assay. Type of test: functional, cell-based. To be noted: DU-145, 96 h. In a few lines: as §1
For orientation: Tetrazolium dyes change colour on reduction, which living cells bring about.

Test [3] deals with T47D. The experiment in a line: Cytotoxicity against human T47D cells measured on day 4 by CCK8 assay. Type of test: functional, cell-based. To be noted: 96 h. In a few lines:
as §1

In test [4] the test system is HeLa. The experiment in a line: Cytotoxicity against human HeLa cells measured on day 4 by CCK8 assay. The conditions noted are these: 96 h. Type of test: functional, cell-based. In a few lines:
as §1

In test [5] the target is DNA topoisomerase 2-alpha (Homo sapiens) (UniProt P11388). The experiment in a line: Inhibition of recombinant human DNA topoisomerase-2alpha using supercoiled pBR322 plasmid DNA as substrate at 100 uM after 30 mins by agarose gel electrophoresis relative to control. In a few lines: (§2)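 200 ng supercoiled pBR322 with 1 unit human topo II, incubated 30 min at 30 °C with or without compound in 10 mM Tris–HCl pH 7.9, 50 mM NaCl, 5 mM MgCl2, 1 mM EDTA, 1 mM ATP and 15 µg/mL BSA. Reaction was stopped with 7 mM EDTA and run on 1% agarose in TAE at 25 V. Gel was stained with ethidium bromide, visualized under UV, and supercoiled DNA quantitated densitometrically.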

Test [6] addresses T1, DNA topoisomerase 1 (Homo sapiens) (UniProt P11387).
T1 sequence (whole entry): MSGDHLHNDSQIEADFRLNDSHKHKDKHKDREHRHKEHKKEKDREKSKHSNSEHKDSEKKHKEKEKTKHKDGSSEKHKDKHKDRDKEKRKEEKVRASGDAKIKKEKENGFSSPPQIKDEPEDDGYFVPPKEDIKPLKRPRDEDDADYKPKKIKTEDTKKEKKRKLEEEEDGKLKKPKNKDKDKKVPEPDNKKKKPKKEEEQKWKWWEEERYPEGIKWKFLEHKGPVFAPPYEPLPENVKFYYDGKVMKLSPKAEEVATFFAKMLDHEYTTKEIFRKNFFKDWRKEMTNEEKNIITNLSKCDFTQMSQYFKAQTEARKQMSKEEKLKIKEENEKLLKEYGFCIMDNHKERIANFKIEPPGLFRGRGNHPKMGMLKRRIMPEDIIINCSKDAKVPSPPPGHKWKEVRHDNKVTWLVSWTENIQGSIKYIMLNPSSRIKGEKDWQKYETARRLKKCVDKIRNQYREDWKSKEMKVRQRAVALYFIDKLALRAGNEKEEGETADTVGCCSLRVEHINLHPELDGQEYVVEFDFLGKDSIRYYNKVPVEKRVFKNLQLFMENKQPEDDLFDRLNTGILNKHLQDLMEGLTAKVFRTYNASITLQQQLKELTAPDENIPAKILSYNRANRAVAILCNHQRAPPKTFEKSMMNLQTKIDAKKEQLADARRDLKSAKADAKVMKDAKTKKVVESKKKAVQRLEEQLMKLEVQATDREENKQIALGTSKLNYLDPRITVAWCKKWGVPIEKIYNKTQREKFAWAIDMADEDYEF
The experiment in a line: Inhibition of recombinant human DNA topoisomerase-1 assessed as relaxation of supercoiled DNA pBR322 at 100 uM after 30 mins by agarose gel electrophoresis relative to control. In a few lines:
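Relaxation assay with 100 ng pBR322 plasmid DNA and 1 unit recombinant human topo I. Buffer was 10 mM Tris–HCl pH 7.9, 150 mM NaCl, 0.1% BSA, 1 mM spermidine and 5% glycerol, incubated 37 °C for 30 min with or without compound. Products were run on a 1% agarose gel in TAE at 15 V for 7 h and stained with ethidium bromide (0.5 µg/mL) for 30 min.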

Test [7] has as its target DNA topoisomerase 2-alpha (Homo sapiens) (UniProt P11388). Description: Inhibition of recombinant human DNA topoisomerase-2alpha using supercoiled pBR322 plasmid DNA as substrate at 20 uM after 30 mins by agarose gel electrophoresis relative to control. In a few lines: as §2

pIC50: −log10 of the molar value.

Chain of DNA topoisomerase 2-alpha (Homo sapiens) (P11388 whole entry): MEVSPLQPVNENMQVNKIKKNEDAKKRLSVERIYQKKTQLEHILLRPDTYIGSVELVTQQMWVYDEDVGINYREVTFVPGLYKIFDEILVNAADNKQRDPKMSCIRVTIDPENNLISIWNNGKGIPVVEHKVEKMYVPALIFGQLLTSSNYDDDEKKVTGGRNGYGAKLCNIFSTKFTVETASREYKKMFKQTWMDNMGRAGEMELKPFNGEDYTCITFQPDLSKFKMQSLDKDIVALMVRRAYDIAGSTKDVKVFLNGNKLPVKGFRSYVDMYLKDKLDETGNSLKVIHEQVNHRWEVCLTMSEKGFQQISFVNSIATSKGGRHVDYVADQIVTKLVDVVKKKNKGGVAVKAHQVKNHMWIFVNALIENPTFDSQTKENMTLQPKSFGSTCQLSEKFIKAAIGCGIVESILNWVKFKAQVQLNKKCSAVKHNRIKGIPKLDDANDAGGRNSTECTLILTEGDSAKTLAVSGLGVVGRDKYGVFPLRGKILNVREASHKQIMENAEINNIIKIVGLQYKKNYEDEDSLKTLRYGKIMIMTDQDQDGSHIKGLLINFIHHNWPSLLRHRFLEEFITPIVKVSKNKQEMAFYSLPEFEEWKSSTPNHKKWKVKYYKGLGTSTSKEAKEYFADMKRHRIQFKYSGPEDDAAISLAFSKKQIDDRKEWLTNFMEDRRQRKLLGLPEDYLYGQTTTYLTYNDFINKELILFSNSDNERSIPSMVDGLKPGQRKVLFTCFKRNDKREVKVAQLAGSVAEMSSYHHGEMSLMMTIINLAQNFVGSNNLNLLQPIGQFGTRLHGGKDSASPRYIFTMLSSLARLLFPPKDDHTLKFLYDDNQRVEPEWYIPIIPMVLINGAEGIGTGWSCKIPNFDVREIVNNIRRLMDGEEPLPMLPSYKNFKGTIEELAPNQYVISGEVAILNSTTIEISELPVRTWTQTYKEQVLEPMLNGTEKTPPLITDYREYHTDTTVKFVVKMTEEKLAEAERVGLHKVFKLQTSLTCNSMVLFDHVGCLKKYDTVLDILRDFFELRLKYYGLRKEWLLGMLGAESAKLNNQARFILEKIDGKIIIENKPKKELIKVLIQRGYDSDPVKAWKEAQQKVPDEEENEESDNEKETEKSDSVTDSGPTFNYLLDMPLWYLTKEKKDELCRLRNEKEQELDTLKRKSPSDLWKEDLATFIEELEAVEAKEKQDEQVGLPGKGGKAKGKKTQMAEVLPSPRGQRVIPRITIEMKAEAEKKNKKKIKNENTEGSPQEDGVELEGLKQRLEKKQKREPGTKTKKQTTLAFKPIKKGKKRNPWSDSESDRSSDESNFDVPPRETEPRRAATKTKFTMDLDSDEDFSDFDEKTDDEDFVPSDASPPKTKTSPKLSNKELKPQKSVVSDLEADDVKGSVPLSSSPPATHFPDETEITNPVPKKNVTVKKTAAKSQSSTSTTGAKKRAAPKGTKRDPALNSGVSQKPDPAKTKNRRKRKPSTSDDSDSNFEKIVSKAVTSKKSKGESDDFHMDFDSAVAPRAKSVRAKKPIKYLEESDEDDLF

With `COc1cc([C@@H]2c3cc4c(cc3[C@@H](O[C@@H]3O[C@@H]5CO[C@@H](C)O[C@H]5[C@H](O)[C@H]3O)[C@H]3COC(=O)[C@H]23)OCO4)cc(OC)c1O` [ETOPOSIDE], the pIC50 was 4.72 in test [1], 5.68 in test [2], 4.86 in test [3] and 5.14 in test [4].
Take `Oc1ccccc1-c1cc(-c2ccoc2)cc(-c2ccccc2O)n1`: the pIC50 in test [1], in test [2], in test [3] and in test [4] was below 4.30 throughout. Further, the figures for the inhibition in test [5] and in test [6] were 12.2% and 1%, respectively.
In the case of `Oc1ccc(-c2cc(-c3ccccn3)cc(-c3ccc(O)cc3)n2)cc1`, the pIC50 in test [1] is below 4.30; in test [2], below 4.30; in test [3], 5.98; in test [4], below 4.30. Moreover, the inhibition was 27.4% in test [5] and 1.4% in test [6].
On to `CC[C@@]1(O)C(=O)OCc2c1cc1n(c2=O)Cc2cc3ccccc3nc2-1` [CAMPTOTHECIN], for which the negative logarithm of the IC50 (pIC50) in test [1] is 5.55; in test [2] it was 7.70; in test [3], 5.74; in test [4] it was 6.74.
For `Oc1ccc(-c2cc(-c3ccsc3)cc(-c3ccccc3O)n2)cc1`, the pIC50 in test [1], in test [2], in test [3] and in test [4] was below 4.30 in each case. Also, the inhibition in test [7] was determined as 9.7%; in test [5], 80.6%; in test [6] it was 13.8%.
Regarding `Oc1ccc(-c2cc(-c3ccccn3)cc(-c3cccc(O)c3)n2)cc1`, the pIC50 is below 4.30 in test [1], 5.70 in test [2], 6.01 in test [3] and 5.71 in test [4]. Also, the inhibition in test [5] is 11.9%; in test [6] it was 2.4%.
Consider `Oc1ccccc1-c1cc(-c2ccsc2)cc(-c2ccccc2O)n1`, for which the pIC50 in test [1], in test [2], in test [3] and in test [4] was below 4.30 each time. The inhibition in test [7] worked out at 4.7%; in test [5], 84.5%; in test [6], 0%.
Turning to `COc1cccc2c1C(=O)c1c(O)c3c(c(O)c1C2=O)C[C@@](O)(C(=O)CO)C[C@@H]3O[C@H]1C[C@H](N)[C@H](O)[C@H](C)O1` [DOXORUBICIN], the negative logarithm of the IC50 (pIC50) was 5.91 in test [1], 5.87 in test [3] and 6.06 in test [4].
For `Oc1ccc(-c2cc(-c3ccsc3)cc(-c3cccc(O)c3)n2)cc1`, the pIC50 in test [1] was 5.93; in test [2] it was 5.65; in test [3], 6.12; in test [4] it was 5.59. For the same compound, the inhibition in test [7] was 44.7%; in test [5], 91.5%; in test [6], 17.1%.
In the case of `Oc1cccc(-c2cc(-c3ccoc3)cc(-c3ccccc3O)n2)c1`, the pIC50 in test [1] was below 4.30; in test [2], 5.55; in test [3], below 4.30; in test [4] it was below 4.30. Also, the inhibition in test [7] came out at 7%; in test [5], 62.1%; in test [6], 29.5%.
As for `Oc1cccc(-c2cc(-c3ccccn3)cc(-c3cccc(O)c3)n2)c1`, the negative-log IC50 (pIC50) was 5.45 in test [1], 5.44 in test [2], 5.85 in test [3] and 5.19 in test [4]. The inhibition in test [7] came to 4.3%; in test [5], 52.2%; in test [6], 8.3%.
With `Oc1ccc(-c2cc(-c3ccccn3)cc(-c3ccccc3O)n2)cc1`, the pIC50 was below 4.30 in test [1], 4.60 in test [2], below 4.30 in test [3] and below 4.30 in test [4]. For the same compound, the inhibition in test [5] worked out at 7.8%; in test [6], 0.2%.
For `Oc1cccc(-c2cc(-c3ccsc3)cc(-c3ccccc3O)n2)c1`, the pIC50 in test [1], in test [2], in test [3] and in test [4] was below 4.30 in each case. The inhibition in test [7] is 11%; in test [5], 78.2%; in test [6], 10.2%.

Usually pIC50 stands for −log10 of the IC50, conventionally taken in molar units. Read a low pIC50 as a large IC50. One may read the inhibition as the percentage by which the read-out fell short of the control.
